# Test results reported in ChEMBL document CHEMBL1128747, “Phosphinic acid analogues of GABA. 1. New potent and selective GABAB agonists” (J Med Chem, 1995).
# Assays:
# [1] = target: T1, GABA B receptor (Rattus norvegicus, UniProt O88871+Q9Z0U4); assay: (§1) Inhibition of [3H]CGP-27492 binding to Gamma-aminobutyric acid type B receptor of rat cortex
# How it was run: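 Displacement of [3H]CGP27492 from rat cerebral cortex membranes, in triplicate. Nonspecific binding defined with 10 µM (R)-(-)-baclofen. IC50 obtained by computer curve fitting to a single-site model.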
# [2] = target: T2, GABA-A receptor; anion channel (Homo sapiens) (UniProt P14867+P47870+P18507+P28472+P48169+Q99928+Q9UN88+P34903+O00591+O14764+Q8N1C3+P18505+P78334+P47869+P31644+Q16445); assay: Inhibition of [3H]- muscimol binding to Gamma-aminobutyric acid A (GABA-A) receptor at 10e-5 M; assay type: protein-complex assay
# [3] = organism: Rattus norvegicus; assay: The compound was tested for inhibition of release of [3H]GABA from rat cortical slices after electrical stimulation.; assay type: functional
# [4] = target: Serotonin 3 (5-HT3) receptor (Homo sapiens) (UniProt P46098+A5X5Y0+O95264+Q70Z44+Q8WXA8); assay: Inhibition of [3H]- BRL 43 694 binding to 5-hydroxytryptamine 3 receptor at 10e-5 M; assay type: protein-complex assay
# [5] = target: T3, Adrenergic receptor beta (Homo sapiens) (UniProt P08588+P07550+P13945); assay: Inhibition of [3H]- DHA binding to Beta adrenergic receptor; assay type: protein assay; conditions: concentration not given here
# [6] = The compound was tested for blockade of the monosynaptic reflexes in the hemisected neonatal spinal cord; assay type: functional, Rattus norvegicus
# [7] = target: Adrenergic receptor alpha-1 (Homo sapiens) (UniProt P35348+P25100+P35368); assay: Inhibition [3H]- prazosin binding to Alpha-1 adrenergic receptor at 10e-5 M; assay type: protein assay
# [8] = target: Adrenergic receptor alpha-2 (Homo sapiens) (UniProt P08913+P18825+P18089); assay: Inhibition of [3H]- clonidine binding to Alpha-2 adrenergic receptor at 10e-5 M; assay type: protein assay
# [9] = target: T2, GABA-A receptor; anion channel (Homo sapiens); assay: Inhibition of [3H]- flunitrazepam binding to GABA-A benzodiazepine receptor at 10e-5 M; assay type: protein-complex assay
# [10] = system: Rattus norvegicus; assay: Deterioration of rotarod performance of rats 0.5-1 hour after subcutaneous administration of compound; assay type: functional, organism-based
# How it was run: (§2)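 Male Sprague-Dawley rats (120-140 g), eight per dose. Compound is dissolved in water and given orally (5 mL/kg) or subcutaneously into the neck (2 mL/kg). Rats are pre-trained to stay 300 s on an 11 rpm, 6 cm cylinder. Time on the rod (maximum 300 s) is recorded at 0.5-1 h after sc or 1.5-2 h after po dosing. EC50 is the dose in µmol/kg at which 50% fall off within ≤150 s, estimated by Probit.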
# [11] = target: Mu-type opioid receptor (Homo sapiens) (UniProt P35372); assay: Inhibition of [3H]- naloxone binding to mu-opiate receptor at 10e-5 M
# Sequence of Mu-type opioid receptor (Homo sapiens) (P35372 whole entry): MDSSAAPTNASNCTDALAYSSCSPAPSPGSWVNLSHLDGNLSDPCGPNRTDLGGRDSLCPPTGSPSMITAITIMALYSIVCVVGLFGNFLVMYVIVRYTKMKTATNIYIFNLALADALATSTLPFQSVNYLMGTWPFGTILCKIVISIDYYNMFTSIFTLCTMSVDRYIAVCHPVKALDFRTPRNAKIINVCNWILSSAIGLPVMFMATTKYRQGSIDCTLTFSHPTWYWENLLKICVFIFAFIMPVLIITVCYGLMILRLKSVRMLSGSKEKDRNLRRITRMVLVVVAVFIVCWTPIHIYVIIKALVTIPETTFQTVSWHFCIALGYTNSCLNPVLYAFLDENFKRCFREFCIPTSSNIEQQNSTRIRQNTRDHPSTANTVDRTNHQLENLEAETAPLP
# [12] = target: Substance-P receptor (Homo sapiens) (UniProt P25103); assay: Inhibition of [3H]-substance P binding to Tachykinin receptor 1 at 10e-5 M
# Sequence of Substance-P receptor (Homo sapiens) (P25103 whole entry): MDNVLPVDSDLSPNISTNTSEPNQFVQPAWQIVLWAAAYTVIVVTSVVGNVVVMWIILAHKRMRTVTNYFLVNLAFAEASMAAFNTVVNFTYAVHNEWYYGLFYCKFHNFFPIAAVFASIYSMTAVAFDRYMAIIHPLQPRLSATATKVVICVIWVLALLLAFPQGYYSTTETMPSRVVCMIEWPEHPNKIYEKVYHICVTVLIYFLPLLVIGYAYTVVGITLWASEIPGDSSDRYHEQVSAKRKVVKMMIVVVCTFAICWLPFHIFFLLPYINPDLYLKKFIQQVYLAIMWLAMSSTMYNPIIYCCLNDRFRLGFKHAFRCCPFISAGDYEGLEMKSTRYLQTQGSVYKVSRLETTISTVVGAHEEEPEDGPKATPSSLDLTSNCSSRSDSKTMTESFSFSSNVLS
# [13] = target: Histamine H1 receptor (Homo sapiens) (UniProt P35367); assay: Inhibition of [3H]- doxepine binding to histamine 1 receptor at 10e-5 M
# Sequence of Histamine H1 receptor (Homo sapiens) (P35367 whole entry): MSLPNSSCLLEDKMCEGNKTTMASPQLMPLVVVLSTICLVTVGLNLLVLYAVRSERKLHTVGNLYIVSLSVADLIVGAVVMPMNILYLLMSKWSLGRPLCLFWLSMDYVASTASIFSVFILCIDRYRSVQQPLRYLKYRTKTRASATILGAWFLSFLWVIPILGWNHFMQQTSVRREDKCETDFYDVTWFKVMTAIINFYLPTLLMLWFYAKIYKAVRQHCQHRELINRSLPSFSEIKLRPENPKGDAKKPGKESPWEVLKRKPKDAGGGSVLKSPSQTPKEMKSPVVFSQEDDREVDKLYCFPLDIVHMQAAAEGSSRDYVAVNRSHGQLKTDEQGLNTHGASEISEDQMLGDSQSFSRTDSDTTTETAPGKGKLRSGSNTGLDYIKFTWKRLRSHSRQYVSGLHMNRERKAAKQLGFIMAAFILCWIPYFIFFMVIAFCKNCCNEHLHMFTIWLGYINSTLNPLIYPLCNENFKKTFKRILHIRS
# [14] = Inhibition of [3H]- 5-HT binding to 5-hydroxytryptamine 1 receptor at 10e-5 M
# [15] = target: Muscarinic acetylcholine receptor (Homo sapiens) (UniProt P20309+P08173+P11229+P08172+P08912); assay: Inhibition of [3H]CMD binding to muscarinic ACh receptor at 10e-5 M; assay type: protein assay
# [16] = system: GABA-A receptor; anion channel; assay: Inhibition of [3H]muscimol binding to GABA-A receptor of rat cortex; assay type: tissue-based
# [17] = target: T4, Serotonin 2 (5-HT2) receptor (Homo sapiens) (UniProt P41595+P28223+P28335); assay: Ketanserin binding to 5-hydroxytryptamine 2 receptor at 10e-5 M; assay type: protein assay
# T4 sequence (P28223 whole entry, looked up): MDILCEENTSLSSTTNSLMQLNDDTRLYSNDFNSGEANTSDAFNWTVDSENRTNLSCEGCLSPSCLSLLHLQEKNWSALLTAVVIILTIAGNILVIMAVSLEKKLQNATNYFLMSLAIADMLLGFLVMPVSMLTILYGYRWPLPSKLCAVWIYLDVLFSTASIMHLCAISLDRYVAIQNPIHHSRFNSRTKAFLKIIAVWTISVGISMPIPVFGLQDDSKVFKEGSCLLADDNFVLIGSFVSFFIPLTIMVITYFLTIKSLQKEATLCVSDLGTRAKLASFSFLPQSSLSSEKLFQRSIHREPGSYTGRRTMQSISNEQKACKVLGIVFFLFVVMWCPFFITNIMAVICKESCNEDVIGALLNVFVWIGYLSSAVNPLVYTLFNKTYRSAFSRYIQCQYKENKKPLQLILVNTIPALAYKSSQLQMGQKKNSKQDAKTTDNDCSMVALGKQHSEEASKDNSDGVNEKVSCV
# T4 sequence (P28335 whole entry, looked up): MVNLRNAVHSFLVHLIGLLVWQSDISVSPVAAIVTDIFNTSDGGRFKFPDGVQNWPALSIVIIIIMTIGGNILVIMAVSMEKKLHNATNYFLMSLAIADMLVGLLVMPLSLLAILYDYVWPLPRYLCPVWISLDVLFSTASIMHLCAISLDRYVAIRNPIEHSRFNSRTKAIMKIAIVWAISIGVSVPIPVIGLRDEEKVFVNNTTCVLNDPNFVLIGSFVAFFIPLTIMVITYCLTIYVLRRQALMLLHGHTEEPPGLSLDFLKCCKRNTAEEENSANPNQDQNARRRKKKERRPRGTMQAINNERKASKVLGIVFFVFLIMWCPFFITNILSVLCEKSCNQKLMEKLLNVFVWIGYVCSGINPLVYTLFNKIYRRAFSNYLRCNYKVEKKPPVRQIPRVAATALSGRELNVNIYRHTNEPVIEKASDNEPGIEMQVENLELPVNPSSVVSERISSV
# T4 sequence (P41595 whole entry, looked up): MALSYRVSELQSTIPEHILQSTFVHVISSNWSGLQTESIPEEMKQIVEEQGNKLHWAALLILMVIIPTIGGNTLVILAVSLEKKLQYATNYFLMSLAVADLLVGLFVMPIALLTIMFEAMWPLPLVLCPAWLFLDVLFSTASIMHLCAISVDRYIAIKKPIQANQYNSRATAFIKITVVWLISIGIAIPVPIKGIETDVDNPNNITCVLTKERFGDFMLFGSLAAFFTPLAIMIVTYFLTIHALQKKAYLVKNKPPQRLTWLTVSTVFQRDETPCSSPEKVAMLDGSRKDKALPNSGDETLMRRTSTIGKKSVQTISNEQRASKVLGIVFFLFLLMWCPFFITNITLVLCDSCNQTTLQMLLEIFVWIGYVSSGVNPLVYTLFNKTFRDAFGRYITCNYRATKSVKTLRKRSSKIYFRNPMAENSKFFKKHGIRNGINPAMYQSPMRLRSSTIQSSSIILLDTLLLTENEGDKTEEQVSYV
# [18] = target: T5, Adenosine receptor A1 (Homo sapiens) (UniProt P30542); assay: Inhibition of [3H]- N-6-CA binding to Adenosine A1 receptor at 10e-5 M
# T5 sequence (whole entry): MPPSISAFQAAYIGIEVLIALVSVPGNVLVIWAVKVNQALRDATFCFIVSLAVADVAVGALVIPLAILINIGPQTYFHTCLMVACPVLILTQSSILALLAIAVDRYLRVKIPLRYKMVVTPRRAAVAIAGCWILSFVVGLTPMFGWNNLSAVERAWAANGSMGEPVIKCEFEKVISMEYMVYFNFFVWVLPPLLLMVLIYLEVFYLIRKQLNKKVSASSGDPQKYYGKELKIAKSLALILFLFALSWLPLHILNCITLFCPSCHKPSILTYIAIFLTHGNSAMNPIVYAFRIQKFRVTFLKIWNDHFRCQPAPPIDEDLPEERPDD
# [19] = target: GABA-B receptor (Homo sapiens) (UniProt Q9UBS5+O75899); assay: Inhibition of [3H]baclofen binding to Gamma-aminobutyric acid type B receptor of cat cerebellum at 10e-5 M; assay type: tissue-based; conditions: Felis catus, target entry is the homologue from another species
# [20] = system: Rattus norvegicus; assay: Deterioration of rotarod performance of rats 1-2 hour after subcutaneous administration of compound; assay type: functional, organism-based
# [21] = target: T6, GABA-B receptor (Homo sapiens, UniProt O75899+Q9UBS5); assay: Inhibition of [3H]baclofen binding to Gamma-aminobutyric acid type B receptor of cat cerebellum; assay type: tissue-based, Felis catus; conditions: target entry is the homologue from another species
# How it was run: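 Cat cerebellar synaptosomal membranes (200-300 µg protein), prepared by sucrose density gradient, lysis, freezing and repeated washes. […] Stopped by centrifugation and pellet counted. Run in triplicate. Nonspecific binding with 10 µM (R)-(-)-baclofen. IC50 from single-site curve fit.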
# [22] = target: T6, GABA-B receptor; assay: Inhibition of [3H]CGP-27492 binding to cat Gamma-aminobutyric acid type B receptor; assay type: protein-complex assay, Felis catus; conditions: target entry is the homologue from another species
# [23] = system: Rattus norvegicus; assay: Deterioration of rotarod performance of rats 1-2 hour after peroral administration of compound; assay type: functional, organism-based; how it was run: as §2
# [24] = target: T4, Serotonin 2 (5-HT2) receptor (Homo sapiens); assay: Inhibition of [3H]ketanserin binding to 5-hydroxytryptamine 2 receptor at 10e-5 M; assay type: protein assay
# [25] = target: T6, GABA-B receptor; assay: Inhibition of [3H]-baclofen binding to Gamma-aminobutyric acid type B receptor of cat cerebellum; assay type: tissue-based, Felis catus; conditions: target entry is the homologue from another species
# [26] = target: T1, GABA B receptor; assay: as §1; remark: listed apart in the source
# [27] = system: Rattus norvegicus; assay: Deterioration of rotarod performance of rats 1.2 hour after subcutaneous administration of compound; assay type: functional, organism-based
# [28] = target: T3, Adrenergic receptor beta (Homo sapiens); assay: Inhibition of [3H]- DHA binding to Beta adrenergic receptor at 10e-5 M; assay type: protein assay
# T1 sequence (Q9Z0U4 whole entry): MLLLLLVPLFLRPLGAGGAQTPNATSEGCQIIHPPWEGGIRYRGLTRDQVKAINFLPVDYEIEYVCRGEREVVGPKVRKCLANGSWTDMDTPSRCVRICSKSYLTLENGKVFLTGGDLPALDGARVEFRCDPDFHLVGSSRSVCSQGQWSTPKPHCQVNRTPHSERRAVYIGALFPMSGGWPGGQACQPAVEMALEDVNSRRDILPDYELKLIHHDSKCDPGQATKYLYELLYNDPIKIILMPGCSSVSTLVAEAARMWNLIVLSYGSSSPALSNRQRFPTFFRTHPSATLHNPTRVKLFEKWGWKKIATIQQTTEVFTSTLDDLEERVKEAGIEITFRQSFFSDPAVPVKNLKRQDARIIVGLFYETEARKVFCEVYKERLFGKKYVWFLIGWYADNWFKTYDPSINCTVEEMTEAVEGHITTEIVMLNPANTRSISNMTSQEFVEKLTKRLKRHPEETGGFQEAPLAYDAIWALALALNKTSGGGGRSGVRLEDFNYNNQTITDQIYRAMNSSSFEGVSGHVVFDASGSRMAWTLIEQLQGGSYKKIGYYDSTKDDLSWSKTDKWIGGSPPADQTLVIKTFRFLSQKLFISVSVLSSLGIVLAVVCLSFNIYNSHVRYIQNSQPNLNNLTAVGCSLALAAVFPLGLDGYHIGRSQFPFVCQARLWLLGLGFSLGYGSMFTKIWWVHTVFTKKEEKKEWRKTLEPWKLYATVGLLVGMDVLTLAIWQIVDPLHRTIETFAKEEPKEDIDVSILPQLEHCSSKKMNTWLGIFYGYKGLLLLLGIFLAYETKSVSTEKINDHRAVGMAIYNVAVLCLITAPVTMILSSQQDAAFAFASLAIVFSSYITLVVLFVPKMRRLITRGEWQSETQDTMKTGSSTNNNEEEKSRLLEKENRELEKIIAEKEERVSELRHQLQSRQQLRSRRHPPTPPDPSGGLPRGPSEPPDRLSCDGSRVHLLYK
# T1 sequence (O88871 whole entry): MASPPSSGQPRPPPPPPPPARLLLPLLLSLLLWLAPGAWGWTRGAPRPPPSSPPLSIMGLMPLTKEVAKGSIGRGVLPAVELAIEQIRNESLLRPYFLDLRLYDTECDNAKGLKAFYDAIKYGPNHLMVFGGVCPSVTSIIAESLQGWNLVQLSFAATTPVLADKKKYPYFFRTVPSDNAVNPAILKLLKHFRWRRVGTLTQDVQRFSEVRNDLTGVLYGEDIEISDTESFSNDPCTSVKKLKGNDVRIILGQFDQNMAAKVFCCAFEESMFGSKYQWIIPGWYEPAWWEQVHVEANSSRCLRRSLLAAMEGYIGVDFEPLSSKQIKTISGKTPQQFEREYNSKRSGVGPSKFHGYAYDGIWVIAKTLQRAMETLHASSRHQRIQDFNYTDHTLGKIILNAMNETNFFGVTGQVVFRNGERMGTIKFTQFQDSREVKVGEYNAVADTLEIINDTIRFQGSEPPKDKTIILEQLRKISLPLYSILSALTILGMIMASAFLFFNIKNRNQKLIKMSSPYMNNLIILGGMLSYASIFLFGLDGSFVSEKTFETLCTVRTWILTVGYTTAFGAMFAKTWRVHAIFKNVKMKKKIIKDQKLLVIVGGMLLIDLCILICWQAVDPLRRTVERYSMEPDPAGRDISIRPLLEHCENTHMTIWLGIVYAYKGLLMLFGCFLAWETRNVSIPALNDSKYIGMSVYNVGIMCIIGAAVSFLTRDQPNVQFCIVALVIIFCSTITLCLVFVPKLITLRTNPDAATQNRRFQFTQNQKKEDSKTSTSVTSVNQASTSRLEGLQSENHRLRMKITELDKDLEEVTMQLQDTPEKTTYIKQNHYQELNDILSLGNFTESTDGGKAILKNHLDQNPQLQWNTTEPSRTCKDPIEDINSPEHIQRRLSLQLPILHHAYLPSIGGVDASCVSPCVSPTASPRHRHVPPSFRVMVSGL
smiles,measurement,setting,value
CCC(CCN)P(C)(=O)O (centres undefined),IC50,[1],18.5 µM
CP(=O)(O)CCCN,inhibition,[2],0%
same,IC50,[3],0.45 µM
same,inhibition,[4],0%
same,inhibition,[5],0%
same,IC50,[6],0.05 µM
same,inhibition,[7],6%
same,inhibition,[8],9%
same,inhibition,[9],0%
same,EC50,[10],2 µM/kg
same,inhibition,[11],0%
same,inhibition,[12],2%
same,inhibition,[13],30%
same,inhibition,[14],46%
same,inhibition,[15],0%
same,IC50,[16],Not Active
same,inhibition,[17],0%
same,inhibition,[18],6%
NCCC(c1ccccc1)[PH](=O)O (centres undefined),inhibition,[19],10%
NCCCP(=O)(O)C(F)F,IC50,[3],10.6 µM
same,IC50,[1],0.089 µM
same,EC50,[10],22 µM/kg
CP(=O)(O)C[C@H](O)CN,IC50,[3],0.6 µM
same,IC50,[1],0.152 µM
same,IC50,[6],0.425 µM
same,EC50,[10],13 µM/kg
same,EC50,[20],135 µM/kg
CP(=O)(O)/C=C/CN,IC50,[1],0.665 µM
NCC(C[PH](=O)O)c1ccc(F)cc1 (centres undefined),IC50,[21],0.36 µM
CC(CCN)P(C)(=O)O (centres undefined),IC50,[1],0.14 µM
same,IC50,[22],0.166 µM
NCC(CC(=O)O)c1ccc(Cl)cc1 (racemic) [BACLOFEN],EC50,[10],24 µM/kg
same,IC50,[16]; read-out: IC50,1050 µM
same,EC50,[20],52 µM/kg
NC[C@@H](CC(=O)O)c1ccc(Cl)cc1,IC50,[3],213 µM
same,EC50,[23],> 200 µM/kg
same,EC50,[10],> 200 µM/kg
same,IC50,[16]; read-out: IC50,1560 µM
CP(=O)(O)CC(O)CN (centres undefined),IC50,[1],0.077 µM
same,IC50,[22],0.029 µM
NCCCP(=O)(O)O,IC50,[1],6.81 µM
NCC(C[PH](=O)O)c1ccc(Cl)cc1 (centres undefined),IC50,[21],0.039 µM
same,EC50,[10],19 µM/kg
CP(=O)(O)C(CCN)C(F)(F)F (centres undefined),IC50,[1],67.6 µM
CP(=O)(O)C[C@@H](O)CN,inhibition,[2],0%
same,IC50,[3],0.4 µM
same,inhibition,[24],36%
same,inhibition,[4],0%
same,inhibition,[5],9%
same,IC50,[1],0.045 µM
same,IC50,[6],0.161 µM
same,inhibition,[7],0%
same,inhibition,[8],0%
same,inhibition,[9],0%
same,EC50,[10],2 µM/kg
same,inhibition,[11],0%
same,inhibition,[12],7%
same,inhibition,[13],22%
same,inhibition,[14],7%
same,inhibition,[15],0%
same,EC50,[20],36 µM/kg
same,inhibition,[18],16%
CCP(=O)(O)CCCN,IC50,[25],1.35 µM
same,IC50,[26],1.98 µM
same,IC50,[16],Not Active
NCC(C[PH](=O)O)c1ccccc1 (centres undefined),IC50,[21],0.88 µM
NCC(O)CP(=O)(O)C(F)F (centres undefined),IC50,[1],0.213 µM
CP(=O)(O)C(O)CCN (centres undefined),IC50,[1],1.16 µM
NCCCP(=O)(O)CO,IC50,[1],1.05 µM
CP(=O)(O)/C=C\CN,IC50,[1],16.6 µM
NC[C@H](CC(=O)O)c1ccc(Cl)cc1 [ARBACLOFEN],IC50,[3],0.33 µM
same,IC50,[6],0.325 µM
same,EC50,[10],9 µM/kg
same,EC50,[27],16 µM/kg
same,IC50,[16]; read-out: IC50,964 µM
NCCC[PH](=O)O,inhibition,[2],65%
same,IC50,[25],0.0024 µM
same,IC50,[26],0.0054 µM
same,IC50,[3],0.106 µM
same,inhibition,[24],0%
same,IC50,[6],60 µM
same,inhibition,[7],16%
same,inhibition,[9],24%
same,EC50,[10],> 813 µM/kg
same,inhibition,[11],0%
same,inhibition,[12],9%
same,inhibition,[13],0%
same,inhibition,[14],13%
same,inhibition,[28],0%
same,inhibition,[15],27%
same,IC50,[16]; read-out: IC50,1.7 µM
same,inhibition,[18],2%
NCC(O)C[PH](=O)O (centres undefined),IC50,[25],0.018 µM
NCC(O)(C[PH](=O)O)c1ccc(Cl)cc1 (centres undefined),IC50,[1],0.065 µM
